Laboratory results reported in ChEMBL document CHEMBL1142637, “New caryophyllene derivatives from Betula litwinowii” (2000).
In brackets after ≈: the same amount, converted by molar mass.

Columns and labels:
Format in all cases: functional
[1] = test system: Micrococcus luteus; assay: Antibacterial activity against Micrococcus luteus after 24 hrs
In short: (§1)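 Broth microdilution MIC. Compound stock in DMSO, serially diluted 1000 to 0.97 μg/mL in sterile distilled water. Bacteria were freshly grown in double-strength Mueller-Hinton broth and adjusted to 108 CFU/mL. Equal volumes of dilution and suspension were mixed. Sterile water well served as growth control, and dilutions without organism as negative control. After 37 °C for 24 h, MIC was read as the first well without turbidity.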

[2] = test system: Nakaseomyces glabratus; assay: Antifungal activity against Candida glabrata after 24 hrs
In short: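 Broth microdilution: pure compound stock in DMSO, serially diluted from 1000 to 0.97 μg/mL in sterile distilled water. Each dilution was mixed with an equal volume of standardized C. glabrata suspension in yeast medium. Sterile water served as growth control, and dilutions without organism as negative control. After 24 h at 37 °C, MIC was read as the first well without turbidity.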

[3] = test system: Pseudomonas aeruginosa; assay: Antibacterial activity against Pseudomonas aeruginosa after 24 hrs; in short: as §1
[4] = test system: Drechslera; assay: Antifungal activity against Drechslera sorokinianse at 200 ug/mL after 7 to 10 days by agar tube dilution technique relative to ketoconazole
In short: (§2)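 Agar tube dilution against plant pathogenic fungi. Compound in DMSO was mixed into molten SDA to a final 200 μg/mL and solidified as slants at room temperature. Slants were inoculated with 4×4 mm plugs cut from 1-week cultures and incubated 7–10 days at 29 °C. Linear growth (mm) was measured, and % inhibition was calculated against a DMSO-only medium control. Ketoconazole served as the reference drug.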

[5] = test system: Bacillus cereus; assay: Antibacterial activity against Bacillus cereus after 24 hrs; in short: as §1
[6] = test system: Fusarium solani; assay: Antifungal activity against Fusarium solani at 200 ug/mL after 7 to 10 days by agar tube dilution technique relative to ketoconazole; in short: as §2
[7] = test system: Ceratobasidium cereale; assay: Antifungal activity against Rhizoctonia cerealis at 200 ug/mL after 7 to 10 days by agar tube dilution technique; in short: as §2
[8] = test system: Staphylococcus aureus; assay: Antibacterial activity against Staphylococcus aureus after 24 hrs; in short: as §1
[9] = test system: Akanthomyces muscarius; assay: Antifungal activity against Cephalosporium ophidicola at 200 ug/mL after 7 to 10 days by agar tube dilution technique; in short: as §2
[10] = test system: Escherichia coli; assay: Antibacterial activity against Escherichia coli after 24 hrs; in short: as §1

Row | SMILES | MIC [1] [mg/L] | MIC [2] [mg/L] | MIC [3] [mg/L] | inhibition at 200 µg/mL [4] [%] | MIC [5] [mg/L] | inhibition at 200 µg/mL [6] [%] | inhibition at 200 µg/mL [7] [%] | MIC [8] [mg/L] | inhibition at 200 µg/mL [9] [%] | MIC [10] [mg/L]
1 | C=C1CCC[C@H](CO)CC[C@@H]2[C@@H]1CC2(C)C | 250 (≈ 1120 µM) | 125 (≈ 562 µM) | 250 (≈ 1120 µM) | 75 | 125 (≈ 562 µM) | 59 | 100 | 250 (≈ 1120 µM) | 100 | 250 (≈ 1120 µM)
2 | CC(=O)N1CCN(c2ccc(OCC3COC(Cn4ccnc4)(c4ccc(Cl)cc4Cl)O3)cc2)CC1 (stereo unspecified) [KETOCONAZOLE] |  | 62.5 (≈ 118 µM) |  |  |  |  |  |  |  | 
3 | O=C(N[C@H](CO)[C@H](O)c1ccc([N+](=O)[O-])cc1)C(Cl)Cl [CHLORAMPHENICOL] | 125 (≈ 387 µM) |  | 62.5 (≈ 193 µM) |  | 125 (≈ 387 µM) |  |  | 7.81 (≈ 24.2 µM) |  | 250 (≈ 774 µM)
